This is an account of results in ChEMBL document CHEMBL4184124, “Progress in antischistosomal N,N'-diaryl urea SAR” (Bioorg Med Chem Lett, 2018).

A short description of series [1]: Octanol-[…] partition coefficient, log D of the compound at pH 7.4 by RP-HPLC method.
Series [2] deals with Schistosoma mansoni. The experiment in a line: Antischistosomal activity against Schistosoma mansoni cercariae infected in NMRI mouse assessed as reduction in worm burden at 100 mg/kg, po administered as single dose via gavage measured after 21 days relative to control. The format is functional. Set-up: scale not given: the % may be the effect or the level left. The gist of the method: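 Infected mice given a single 100 mg/kg oral dose; efficacy read as worm burden reduction (%).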

Series [3] has as its system Schistosoma mansoni. The experiment in a line: Antischistosomal activity against newly transformed stage of Schistosoma mansoni measured after 72 hrs by microscopic analysis. The format is functional, organism-based. The gist of the method: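 Newly transformed schistosomula were first screened at 10 µM; compounds that killed them were then run as a concentration titration to derive IC50 values.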

A short description of series [4]: Cmax in Swiss mouse at 100 mg/kg, po administered as single dose via gavage by LC-MS analysis. The format is ADME, organism-based. Set-up: dose 100 mg/kg, route oral. The following applies: in vivo. The gist of the method:
(§1)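 Single 100 mg/kg oral dose given to non-infected male Swiss outbred mice; plasma sampled over 48 h post-dose; n=2 mice per time point, mean values. AUC taken to last measured concentration.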

The nature of series [5]: Tmax in Swiss mouse at 100 mg/kg, po administered as single dose via gavage by LC-MS analysis. The class given is ADME, organism-based. The following applies: in vivo. Summed up:
as §1

In another series the test system is U2OS. The series is described as follows: Cytotoxicity against human U2OS cells. The class given is cell-based.
Series [6] in a line: Drug uptake in Swiss mouse plasma at 100 mg/kg, po administered as single dose via gavage measured after 4 to 48 hrs by LC-MS analysis. The class given is ADME, organism-based. The conditions noted are these: in vivo. Summed up: as §1
A further series has as its system HFF. The experiment in a line: Cytotoxicity against HFF. The class given is cell-based. The following applies: Homo sapiens.
Series [7] is described as follows: Half-life in Swiss mouse at 100 mg/kg, po administered as single dose via gavage by LC-MS analysis. The format is ADME, organism-based. The conditions noted are these: in vivo. Summed up: as §1
In the next series the test system is HEK293. The series is described as follows: Cytotoxicity against HEK293 cells. The class given is cell-based. The following applies: Homo sapiens.
The nature of series [8]: Kinetic solubility of the compound in phosphate buffer at pH 6.5 by nephelometric method. The format is physicochemical. The conditions noted are these: read-out: Kinetic_solubility. Summed up: (§2)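 DMSO stocks spiked into pH 6.5 phosphate buffer or 0.01 M HCl (approx. pH 2.0); nephelometry gave a solubility concentration range.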
A short description of series [9]: Intrinsic clearance in mouse liver microsomes assessed per mg protein after 60 mins in presence of NADPH generating system. The class given is ADME, microsome. The following applies: 1 h. For orientation: Liver microsomes are vesicles of endoplasmic reticulum, rich in cytochrome P450 enzymes.
A short description of series [10]: Kinetic solubility of the compound in 0.01M HCl at pH 2 by nephelometric method. The class given is physicochemical. The conditions noted are these: read-out: Kinetic_solubility. The gist of the method: as §2
Series [11] in a line: Cytotoxicity against human HC04 cells. The format is cell-based.
The test system of series [12] is Schistosoma mansoni. The series is described as follows: Antischistosomal activity against adult stage of Schistosoma mansoni measured after 72 hrs by microscopic analysis. The class given is functional, organism-based.
Series [13] is described as follows: Intrinsic clearance in human liver microsomes assessed per mg protein after 60 mins in presence of NADPH generating system. The class given is ADME, microsome. The following applies: 1 h.
Series [14] can be described thus: AUC (0 to last) in Swiss mouse at 100 mg/kg, po administered as single dose via gavage by LC-MS analysis. The format is ADME, organism-based. The arrangement: dose 100 mg/kg, time 0 - last, route oral. The following applies: in vivo. Summed up:
as §1

In series [15] the test system is Schistosoma mansoni. The series is described as follows: Antischistosomal activity against newly transformed stage of Schistosoma mansoni assessed as parasite death at 10 uM. The class given is functional, organism-based. Summed up: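 Newly transformed schistosomula exposed at 10 µM as a screen for killing; active compounds then titrated to give IC50.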
The nature of series [16]: Half-life in mouse at 46.3 mg/kg, po. The class given is ADME, organism-based. The following applies: in vivo.
The test system of series [17] is Schistosoma mansoni. The experiment in a line: Antischistosomal activity against Schistosoma mansoni infected in NMRI mouse assessed as reduction in worm burden at 400 mg/kg, po administered as single dose measured after 14 days relative to control. The class given is functional. The arrangement: scale not given: the % may be the effect or the level left.
The test system of series [18] is Schistosoma mansoni. The series is described as follows: Antischistosomal activity against Schistosoma mansoni Liberian cercariae measured after 72 hrs by microscopic analysis. The format is functional, organism-based. Summed up: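 Newly transformed schistosomula prepared from cercariae, first screened at 10 µM as a gate. Active compounds then went through a concentration titration to derive IC50 values.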

The nature of series [19]: Cmax in mouse at 46.3 mg/kg, po. The class given is ADME, organism-based. The arrangement: dose 46.3 mg/kg, route oral. The following applies: in vivo.
Series [20] can be described thus: Plasma concentration in Swiss mouse at 100 mg/kg, po administered as single dose via gavage measured up to 48 hrs by LC-MS analysis. The format is ADME, organism-based. Summed up:
as §1

Series [21] is described as follows: Drug uptake in Swiss mouse plasma at 100 mg/kg, po administered as single dose via gavage measured after 2 hrs by LC-MS analysis. The format is ADME, organism-based. The conditions noted are these: in vivo. Summed up:
as §1

For series [22], the system named is Schistosoma mansoni. The series is described as follows: Antischistosomal activity against Schistosoma mansoni cercariae infected in NMRI mouse assessed as reduction in worm burden at 80 mg/kg, po administered as four consecutive dose via gavage measured after 21 days relative to control. The class given is functional. Set-up: scale not given: the % may be the effect or the level left. The gist of the method:
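Infected mice given four consecutive 80 mg/kg oral doses; efficacy read as worm burden reduction (%).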

≈ marks a conversion by molar mass, not a printed value. Calls of active or inactive are those of the source.

For the compound `O=C(Nc1ccnc(C(F)(F)F)c1)Nc1ccnc(C(F)(F)F)c1`, in series [1], the chromatographic logD (as a rule, a lipophilicity value derived from retention on a column) was 3. Also, the Activity in the series with Schistosoma mansoni [2] worked out at 20%. The IC50 (commonly the concentration needed to halve the response being measured) was 2400 nM in the series on Schistosoma mansoni [3]; above 100 µM in the series on U2OS; above 100 µM in the series with HFF; above 100 µM with HEK293; above 100 µM in [11]; 880 nM in the series with Schistosoma mansoni [12]. Moreover, the highest concentration (Cmax) (commonly the maximum level reached in the sampled fluid or tissue) in [4] was determined as 40 µM. In addition, in series [5], the time of peak concentration (Tmax) – broadly, the time at which the peak concentration occurs – stood at 4 h. Also, the Drug uptake entry in series [6] is “Active”. The half-life (commonly the time needed for the level to fall by half in the phase considered) in series [7] was 600 min. For the same compound, the solubility kinetic in series [8] and in series [10] was 12.5 to 25 µg/mL (≈ 35.7 to 71.4 µM) in each case. In addition, the CLH in series [9] and in series [13] was below 7 µL/min/mg throughout. Besides, the AUC(0-t) – broadly, exposure summed from dosing to a finite time, without extrapolation to infinity – in series [14] stood at 953 µM·h. The outcome in the series with Schistosoma mansoni [15] was Active.
Regarding `O=C(Nc1ccc(Cl)c(Cl)c1)Nc1ccc(Cl)c(Cl)c1`, the Activity in the series on Schistosoma mansoni [2] was determined as 0%; with Schistosoma mansoni [17], 53%. Moreover, the half-life in [16] is 282 min. In addition, the IC50 with Schistosoma mansoni [18] was 800 nM. The peak level in [19] (Cmax) was 4.4 µM.
For the compound `O=C(Nc1ccc(F)c(C(F)(F)F)c1)Nc1ccc(F)c(C(F)(F)F)c1`, the chromatographic logD in [1] turned out to be 4.5. In addition, in the series with Schistosoma mansoni [2], the Activity was found to be 40%. Moreover, the IC50 in the series on Schistosoma mansoni [3] was 150 nM; with U2OS, above 100 µM; in the series on HFF, 57 µM; in the series with HEK293, above 100 µM; in series [11], above 100 µM; in the series with Schistosoma mansoni [12] it was 190 nM. The highest concentration (Cmax) in series [4] turned out to be 31 µM. Also, the time to peak (Tmax) in series [5] is 4 h. For the same compound, the half-life in [7] was 660 min. Also, the CLH was determined as 7 µL/min/mg in [9] and 10 µL/min/mg in [13]. Also, in [10], the solubility kinetic is below 1.6 µg/mL. In [20], this compound returned a concentration at 48 h above 1000 nM. Moreover, the exposure AUC(0-t) in series [14] came out at 394 µM·h. The result with Schistosoma mansoni [15] was Active. Also, the Drug uptake result in series [21] is listed as “Active”.
For `O=C(Nc1ccnc(C(F)(F)F)c1)Nc1ccc(F)c(C(F)(F)F)c1`, in series [1], the chromatographic logD amounted to 3.8. Besides, the Activity with Schistosoma mansoni [2] stood at 50%; in the series on Schistosoma mansoni [22] it was 53%. Further, the IC50 is 740 nM in the series with Schistosoma mansoni [3]; above 100 µM in the series with U2OS; 71 µM with HFF; above 100 µM with HEK293; above 100 µM in [11]; 660 nM with Schistosoma mansoni [12]. This compound gave a maximum concentration (Cmax) in series [4] of 56 µM. In addition, the time to peak (Tmax) in series [5] is 7.5 h. For the same compound, the Drug uptake result in series [6] is listed as “Active”. The compound also gave a half-life in series [7] of 1080 min. Besides, the solubility kinetic in series [8] and in series [10] was 3.1 to 6.3 µg/mL (≈ 8.44 to 17.2 µM) each time. The CLH in series [9] and in series [13] was below 7 µL/min/mg each time. For the same compound, the AUC(0-t) in series [14] is 1490 µM·h. In the series on Schistosoma mansoni [15], the result was Active.
